Reference: ChEMBL document CHEMBL3393011, “Magnolol Inhibits RANKL-induced osteoclast differentiation of raw 264.7 macrophages through heme oxygenase-1-dependent inhibition of NFATc1 expression” (J Nat Prod, 2015)
Calls of active or inactive are those of the source. The rule behind the calls is not given here.

Tests used:
RAW264.7 [1] = assay: Cytotoxicity against mouse RAW264.7 cells assessed as cell viability at 5 to 20 uM after 24 hrs by MTT assay; assay type: cell-based; conditions: raw264.7, 24 h
Summary of the method: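 Cells grown in DMEM with 10% heat-inactivated FBS. Exposure to compound or 0.1% DMSO vehicle for 24 h. MTT added 1 h at 37 °C, formazan dissolved in DMSO and read at 570 nm.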

RAW264.7 [2] = assay: Antiosteoclast activity in mouse RAW264.7 cells assessed as reduction of RANKL-induced osteoclasts differentiation by measuring TRAP positive multinucleated cells after 5 days; assay type: functional, cell-based
Summary of the method: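 Cells seeded 24 h, then 5 days in α-MEM with 10% FBS, RANKL 50 ng/mL and test compound. Cells fixed in 10% formalin 10 min and TRAP-stained. Multinucleated TRAP+ cells with three or more nuclei counted by light microscopy; mean ± SD, n = 5.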

RAW264.7 [3] = assay: Inhibition of RANKL-stimulated JNK phosphorylation in mouse RAW264.7 cells at 20 uM by Western blotting analysis; assay type: cell-based
Summary of the method: (§1)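 Compound added 2 h before RANKL, followed by 15 min further incubation. Total cell lysates blotted on 12% SDS-PAGE for total and phosphorylated MAPKs, with milk block, primary overnight at 4 °C, HRP secondary, chemiluminescence and densitometry. At least three independent experiments.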

RAW264.7 [4] = assay: Inhibition of RANKL-stimulated ERK phosphorylation in mouse RAW264.7 cells at 20 uM by Western blotting analysis; assay type: cell-based; summary of the method: as §1
[5] = biological target: MAP kinase p38 (Mus musculus) (UniProt P47811+O08911+Q9WUI1+Q9Z1B7); assay: Inhibition of RANKL-stimulated p38 MAPK phosphorylation in mouse RAW264.7 cells at 20 uM by Western blotting analysis; assay type: cell-based; summary of the method: as §1
RAW264.7 [6] = assay: Induction of nuclear accumulation of Nrf2 in RANKL-induced mouse RAW264.7 cells up to 20 uM after 3 hrs by Western blot analysis; assay type: functional, cell-based
Summary of the method: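 Nuclear protein extracted with hypotonic then hypertonic (420 mM NaCl) buffers after 3 h RANKL 50 ng/mL with compound. Samples run on 12% SDS-PAGE and immunoblotted; at least three independent experiments.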

RAW264.7 [7] = assay: Antiosteoclast activity in mouse RAW264.7 cells assessed as reduction of RANKL-induced osteoclasts differentiation by measuring TRAP positive multinucleated cells after 5 days in presence of tin protoporphyrin 9 (SnPP); assay type: functional, cell-based
Summary of the method: (§2)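 RANKL 50 ng/mL for 5 days in α-MEM with 10% FBS after 24 h seeding; SnPP 10 μM with test compound. TRAP+ multinucleated cells (≥3 nuclei) counted after formalin fixation and staining. TRAP activity: fixed cells in 50 mM citrate pH 4.6, 10 mM tartrate, 5 mM pNPP for 1 h, stopped with 0.1 N NaOH, A410, as % of RANKL-alone.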

RAW264.7 [8] = assay: Antiosteoclast activity in mouse RAW264.7 cells assessed as reduction of RANKL-induced osteoclasts differentiation by measuring TRAP activity after 5 days in presence of tin protoporphyrin 9 (SnPP); assay type: functional, cell-based; summary of the method: as §2
RAW264.7 [9] = assay: Inhibition of NFATc1 expression in RANKL-induced mouse RAW264.7 cells at 20 uM after 24 hrs by immunofluorescence staining; assay type: functional, cell-based
Summary of the method: (§3)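 Compound 20 μM, alone or with SnPP 10 μM, plus RANKL 50 ng/mL for 24 h. Nuclear NFATc1 by western blot of nuclear extracts, and by immunofluorescence: methanol-fixed cells, 4% BSA block, anti-NFATc1 1:100 overnight at 4 °C, FITC secondary, DAPI counterstain. n = 5.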

RAW264.7 [10] = assay: Inhibition of NFATc1 expression in RANKL-induced mouse RAW264.7 cells at 20 uM after 24 hrs by immunofluorescence staining in presence of tin protoporphyrin 9 (SnPP); assay type: functional, cell-based; summary of the method: as §3
RAW264.7 [11] = assay: Inhibition of MMP9 activity in RANKL-induced mouse RAW264.7 cells at 20 uM after 5 days by gelatin zymography
RAW264.7 [12] = assay: Induction of HO-1 protein expression in RANKL-induced mouse RAW264.7 cells up to 20 uM after 48 hrs by Western blot analysis
RAW264.7 [13] = assay: Inhibition of RANKL-induced H2O2 production in mouse RAW264.7 cells pretreated for 2 hrs before RANKL stimulation for 10 mins
RAW264.7 [14] = assay: Inhibition of RANKL-induced superoxide anion production in mouse RAW264.7 cells pretreated for 2 hrs before RANKL stimulation for 10 mins
RAW264.7 [15] = assay: Inhibition of MMP9 activity in RANKL-induced mouse RAW264.7 cells at 20 uM after 5 days by gelatin zymography in presence of tin protoporphyrin 9 (SnPP)

C=CCc1ccc(O)c(-c2cc(CC=C)ccc2O)c1 [MAGNOLOL] was tested, and the Activity (RAW264.7 [1]) was “Non-toxic”, the Activity (RAW264.7 [2]) was “Dose-dependent effect” and the inhibition (RAW264.7 [3]) was “Active”. The inhibition (RAW264.7 [4]) was “Active”, the inhibition [5] was “Active” and the Activity (RAW264.7 [6]) was “Active”. For the same compound, the Activity (RAW264.7 [7]) was “inactive”, the Activity (RAW264.7 [8]) was “inactive” and the inhibition (RAW264.7 [9]) was “Active”. The inhibition (RAW264.7 [10]) was “inactive”, the inhibition (RAW264.7 [11]) was “Active” and the Activity (RAW264.7 [12]) was “Active”. The inhibition (RAW264.7 [13]) was “Dose-dependent effect”, the inhibition (RAW264.7 [14]) was “Dose-dependent effect” and the inhibition (RAW264.7 [15]) was “inactive”.
